{"source": "paper PMC2978023", "about": "(Journal of immunology (Baltimore, Md. : 1950), 2008)", "key": {"Bax [1]": {"test_system": "Bax", "experiment": "Bax cleavage in PMN lysates, Western blot", "type": "cell-based, human", "conditions": "PMN lysate, 16 h; proteins 1 μM, peptides 100 μM; six donors"}, "caspase-8 [2]": {"test_system": "caspase-8", "experiment": "Caspase-8 cleavage in PMN lysates, Western blot", "type": "cell-based, human", "conditions": "PMN lysate, 16 h; proteins 1 μM, peptides 100 μM; six donors"}, "caspase-3 [3]": {"test_system": "caspase-3", "experiment": "Caspase-3 cleavage in PMN lysates, Western blot", "type": "cell-based, human", "conditions": "PMN lysate, 16 h; proteins 1 μM, peptides 100 μM; six donors"}, "Akt [4]": {"test_system": "Akt", "experiment": "Akt phosphorylation in PMNs, Western blot", "type": "cell-based, human", "conditions": "PMN stimulated with 1 nM PMA, 30 min, 37 °C; proteins 1 μM, peptides 100 μM", "method_in_brief": "(§1)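 Human PMNs stimulated with 1 nM PMA were incubated with ligands for 30 min at 37°C in HBSS with 1 mM CaCl₂, 1 mM MgCl₂, 0.1% BSA, pH 7.4. Cells were lysed in ice-cold Tris/EDTA/detergent buffer with phosphatase and protease inhibitors. Equal protein was immunoblotted for phospho- and total Akt or ERK1/2, with actin. Inhibition arm: 20 min pretreatment at 37°C with 10 μM Akt inhibitor, 50 μM PD98059, 50 nM NIF, or F(ab′)₂ anti-αM or anti-MHC-1 (20 μg/ml), then 1 μM Plg.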"}, "ERK1/2 [5]": {"test_system": "ERK1/2", "experiment": "ERK1/2 phosphorylation in PMNs, Western blot", "type": "cell-based, human", "conditions": "PMN stimulated with 1 nM PMA, 30 min, 37 °C; proteins 1 μM, peptides 100 μM", "method_in_brief": "as §1"}, "αMβ2": {"test_system": "αMβ2", "experiment": "αMβ2 clustering on PMNs, fluorescence microscopy", "type": "cell-based, human", "conditions": "4 h, 37 °C; proteins 1 μM, peptides 100 μM; anti-αM OKMI staining; four donors", "method_in_brief": "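Human PMNs were exposed to ligands (proteins 1 μM, peptides 100 μM) for 4 h at 37°C, or to 1 μM Plg together with clustering inhibitors at the final concentrations used in apoptosis assays. Cells were fixed in 4% paraformaldehyde and stained with anti-αM mAb OKMI plus Alexa 488 goat anti-mouse IgG. They were cytospun, mounted and imaged by fluorescence microscopy (×40/0.7 NA); PMNs came from four donors.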"}, "[6]": {"target": "recombinant purified integrin αMβ2 (Homo sapiens, UniProt P05107+P11215)", "sequence (P05107 23-769, other chains not shown)": "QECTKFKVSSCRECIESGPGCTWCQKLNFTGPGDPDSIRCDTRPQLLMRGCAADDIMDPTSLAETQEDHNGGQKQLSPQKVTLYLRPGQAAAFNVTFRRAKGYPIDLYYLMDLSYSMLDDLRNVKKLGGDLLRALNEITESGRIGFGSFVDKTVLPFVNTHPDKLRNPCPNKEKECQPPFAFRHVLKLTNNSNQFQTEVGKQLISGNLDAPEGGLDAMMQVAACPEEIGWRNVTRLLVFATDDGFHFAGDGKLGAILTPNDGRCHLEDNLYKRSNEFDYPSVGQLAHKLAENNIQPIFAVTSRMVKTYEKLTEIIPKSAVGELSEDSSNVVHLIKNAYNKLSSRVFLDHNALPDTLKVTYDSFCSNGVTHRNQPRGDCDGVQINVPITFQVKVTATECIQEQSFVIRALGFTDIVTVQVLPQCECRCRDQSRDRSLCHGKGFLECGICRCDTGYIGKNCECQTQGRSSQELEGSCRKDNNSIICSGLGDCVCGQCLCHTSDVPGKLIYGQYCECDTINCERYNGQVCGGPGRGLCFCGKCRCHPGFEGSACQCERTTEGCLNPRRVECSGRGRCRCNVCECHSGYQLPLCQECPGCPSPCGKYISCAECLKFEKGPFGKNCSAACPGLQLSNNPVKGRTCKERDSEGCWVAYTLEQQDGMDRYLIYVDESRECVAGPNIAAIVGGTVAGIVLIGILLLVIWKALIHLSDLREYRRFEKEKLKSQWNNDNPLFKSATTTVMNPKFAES", "experiment": "Solid-phase binding to purified αMβ2", "conditions": "higher for Plg than for Ang(1–4)", "method_in_brief": "(§2)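 Purified recombinant αMβ2, αM or β2 (from HEK293 lines) was coated overnight at 4°C in TBS with 10 mM n-octyl-β-D-glucopyranoside and postcoated with 0.5% PVP for 1 h at 37°C. Biotinylated Plg or Ang(1–4) (0–10 μM) was bound for 2 h at 37°C in the same buffer plus 1 mM CaCl₂/MgCl₂. Binding was detected with alkaline phosphatase–avidin and pNPP at A405. Kd came from a one-site binding fit.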"}, "[7]": {"target": "recombinant purified β2 subunit (Homo sapiens, UniProt P05107)", "sequence (P05107 23-769)": "as the sequence (P05107 23-769, other chains not shown) above", "experiment": "Solid-phase binding to purified β2 subunit", "conditions": "solid-phase binding, αM versus β2", "method_in_brief": "as §2"}, "αMβ2 on K562 cells": {"test_system": "αMβ2 on K562 cells", "experiment": "Soluble ligand binding to K562 cells expressing αMβ2, FACS", "set-up": "species or system human", "conditions": "40 min, 37 °C", "method_in_brief": "(§3)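 Transiently transfected K562 cells were incubated with soluble Alexa 488-labelled Plg or Ang(1–4) for 40 min at 37°C in HBSS containing 1 mM CaCl₂ and 1 mM MgCl₂. Cells were washed twice and bound ligand was quantified by FACS; three independent experiments. For inhibition, cells were pretreated for 20 min at 37°C with function-blocking anti-αM or anti-β2 mAbs (20 μg/ml) or NIF (20 nM).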"}, "αM subunit on K562 cells": {"test_system": "αM subunit on K562 cells", "experiment": "Soluble ligand binding to K562 cells expressing αM, FACS", "set-up": "species or system human", "conditions": "40 min, 37 °C", "method_in_brief": "as §3"}, "β2 subunit on K562 cells": {"test_system": "β2 subunit on K562 cells", "experiment": "Soluble ligand binding to K562 cells expressing β2, FACS", "set-up": "species or system human", "conditions": "40 min, 37 °C", "method_in_brief": "as §3"}, "[8]": {"test_system": "mock-transfected K562 cells", "experiment": "Apoptosis of mock-transfected K562 cells, annexin V, FACS", "type": "cell-based, human", "conditions": "16 h, 37 °C; proteins 1 μM, peptides 100 μM; no ligand 81 ± 8; mean ± SEM, n = 5"}, "[9]": {"test_system": "αM^(Ile316→Gly)β2 on K562 cells", "experiment": "Adhesion of K562 cells expressing αM^", "type": "cell-based, human", "conditions": "K562 αM^(Ile316→Gly)β2, data not shown"}, "Bax [10]": {"test_system": "Bax", "experiment": "Bax cleavage in K562 cell lysates, Western blot", "type": "cell-based, human", "conditions": "K562 αMβ2 transfectants, 24 h, 37 °C; proteins 1 μM, peptides 100 μM"}, "caspase-3 [11]": {"test_system": "caspase-3", "experiment": "Caspase-3 cleavage in K562 cell lysates, Western blot", "type": "cell-based, human", "conditions": "K562 αMβ2 transfectants, 24 h, 37 °C; proteins 1 μM, peptides 100 μM"}, "caspase-8 [12]": {"test_system": "caspase-8", "experiment": "Caspase-8 cleavage in K562 cell lysates, Western blot", "type": "cell-based, human", "conditions": "K562 αMβ2 transfectants, 24 h, 37 °C; proteins 1 μM, peptides 100 μM"}, "Akt [13]": {"test_system": "Akt", "experiment": "Akt phosphorylation in transfected K562 cells, Western blot", "type": "cell-based, human", "conditions": "37 °C", "method_in_brief": "(§4)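 Transiently transfected K562 cells (αM, β2, αMβ2 or mock) were exposed to ligands for 30 min at 37°C and lysed in ice-cold buffer. Equal protein was run on SDS-PAGE and blotted with the PathScan Multiplex Western Cocktail I, then reprobed for total ERK1/2; blots shown are representative of three experiments.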"}, "ERK1/2 [14]": {"test_system": "ERK1/2", "experiment": "ERK1/2 phosphorylation in transfected K562 cells, Western blot", "type": "cell-based, human", "conditions": "37 °C", "method_in_brief": "as §4"}, "apoptotic PMNs": {"test_system": "apoptotic PMNs", "experiment": "Competition with annexin V-FITC binding to apoptotic PMNs", "type": "cell-based, human", "conditions": "0–10 μM, data not shown"}, "human PMNs": {"test_system": "human PMNs", "conditions": "Plg 1 μM, 16 h, 37 °C; media alone 90 ± 21; mean ± SEM, n = 6"}}, "note": "“And” between values parts separate entries of the source, which are not always exact repeats. Equal values may be shown once.", "data": [{"substance": "plasminogen [Plg]", "values": [{"measurement": "22-kDa Bax fragment", "setting": "Bax [1]", "result": "absent"}, {"measurement": "caspase-8 fragment", "setting": "caspase-8 [2]", "result": "absent"}, {"measurement": "18-kDa caspase-3 fragment", "setting": "caspase-3 [3]", "result": "absent"}, {"measurement": "Akt phosphorylation", "setting": "Akt [4]", "result": "robust Akt phosphorylation"}, {"measurement": "ERK1/2 activation", "setting": "ERK1/2 [5]", "result": "induced ERK1/2 activation"}, {"measurement": "αMβ2 macroclusters on PMN surface", "setting": "αMβ2", "result": "detected"}, {"measurement": "affinity of αMβ2 for Plg relative to Ang(1–4)", "setting": "[6]", "result": "~ 10 fold"}, {"measurement": "recognition by individual integrin subunits (in words)", "setting": "[7]", "result": "interacted with the individual αM and β2 subunits with similar affinities"}, {"measurement": "soluble ligand binding, αMβ2 cells (in words)", "setting": "αMβ2 on K562 cells", "result": "bound both ligands"}, {"measurement": "soluble ligand binding, αM cells (in words)", "setting": "αM subunit on K562 cells", "result": "bound both ligands"}, {"measurement": "soluble ligand binding, β2 cells (in words)", "setting": "β2 subunit on K562 cells", "result": "bound soluble Plg"}, {"measurement": "K562 early/late apoptosis (% annexin V+ cells), mock", "setting": "[8]", "result": "78 ± 10", "unit": "%"}, {"measurement": "adhesion to Plg versus wild type", "setting": "[9]", "result": "enhanced adhesion to Plg"}, {"measurement": "Bax cleavage product, αMβ2 cells", "setting": "Bax [10]", "result": "not detected"}, {"measurement": "caspase-3 cleavage product, αMβ2 cells", "setting": "caspase-3 [11]", "result": "not detected"}, {"measurement": "caspase-8 cleavage product, αMβ2 cells", "setting": "caspase-8 [12]", "result": "not detected"}, {"measurement": "Akt phosphorylation, αM, β2 and mock cells", "setting": "Akt [13]; K562 expressing αM or β2, or mock-transfected, 30 min", "result": "not in K562 cells expressing the individual αM or β2 subunits (Fig. 6A) or mock-transfected cells"}, {"measurement": "Akt activation, tailless and chimeric αMβ2", "setting": "Akt [13]; K562 expressing αM(1119Δ)β2, αMβ2(728Δ) or αM/αLβ2, Plg, 30 min", "result": "no Akt activation could be detected"}, {"measurement": "Akt phosphorylation, αMβ2 cells", "setting": "Akt [13]; K562 expressing αMβ2, 30 min", "result": "robust Akt phosphorylation"}, {"measurement": "ERK1/2 activation, αM cells", "setting": "ERK1/2 [14]; K562 expressing αM, 30 min", "result": "strongly induced"}, {"measurement": "ERK1/2 activation, αMβ2 cells", "setting": "ERK1/2 [14]; K562 expressing αMβ2, 30 min", "result": "strongly induced"}, {"measurement": "ERK1/2 phosphorylation, mock and β2 cells", "setting": "ERK1/2 [14]; K562 mock or expressing β2, 30 min", "result": "poorly induced"}, {"measurement": "competition with annexin V-FITC binding", "setting": "apoptotic PMNs", "result": "did not compete with annexin V-FITC binding at any concentration tested"}, {"measurement": "PMN early/late apoptosis (% annexin V+ cells), Plg alone", "setting": "human PMNs", "result": "32 ± 10% and 32 ± 105%"}]}]}
